Laboratory results reported in ChEMBL document CHEMBL1125896, “2-(oxadiazolyl)- and 2-(thiazolyl)imidazo[1,2-a]pyrimidines as agonists and inverse agonists at benzodiazepine receptors” (J Med Chem, 1991).

Columns and labels:
[1] = molecular target: GABA-A receptor; anion channel; assay: Binding affinity towards benzodiazepine receptor by the displacement of [3H]flunitrazepam from rat brain preparations.
Rattus norvegicus [2] = assay: Minimum effective dose on oral administration; format: functional; conditions: read-out: MED
Procedure, shortened: (§1)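 Food-motivated conflict test in trained Lister rats: five alternating 4-min FI30 unpunished and five 3-min FR5 punished components. Dosing po 30 min before testing, first at 50 mg/kg in four rats, then at decreasing doses (20, 10, 5, 2, 1 mg/kg) if active. MED is the dose giving a significant rise in punished responding (Mann-Whitney U).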

Rattus norvegicus [3] = assay: Compound was tested for conflict antagonism of chlordiazepoxide (CDZP) at 10 mg/kg orally.; format: functional; conditions: po, read-out: MED
Procedure, shortened: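 Food-motivated conflict test in trained Lister rats: test compound given po with 10 mg/kg po chlordiazepoxide. Effect compared with chlordiazepoxide alone in the same rats in separate assays. Schedule of five alternating 4-min FI30 unpunished and five 3-min FR5 punished components.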

Mus musculus [4] = species on record: Mus musculus; assay: Dose of leptazol-inducing tonic seizures in CD-1 mice was determined and represented as ED50; format: functional
Mus musculus [5] = species on record: Mus musculus; assay: Sedative/muscle relaxant effects in male CD-1 mice was assessed with a Ugo Basile rotating drum and the dose causing 50% decrease in time (ED50) was evaluated; format: functional
Procedure, shortened: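 Rotating drum of 3 cm diameter at 16 rev/min; time on drum recorded 1 h after dosing. Mean for groups of 10 mice expressed as percentage of control group mean.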

Rattus norvegicus [6] = assay: Compound was tested for the minimum effective dose (MED) on oral administration; value ranges from 2-5 mg/Kg; format: functional; conditions: read-out: MED; procedure, shortened: as §1
Mus musculus [7] = species on record: Mus musculus; assay: The dose of leptazol-inducing tonic seizures in CD-1 mice was determined and represented as ED50.; format: functional
Rattus norvegicus [8] = assay: Compound was tested for the minimum effective dose (MED) on oral administration; value ranges from 1-2 mg/Kg; format: functional; conditions: read-out: MED; procedure, shortened: as §1
Mus musculus [9] = assay: Intraperitoneal dose of leptazol-inducing tonic seizures in CD-1 mice was determined and represented as ED50; format: functional; conditions: ip
Mus musculus [10] = species on record: Mus musculus; assay: Sedative/muscle relaxant effects in male CD-1 mice was assessed with a Ugo Basile rotating drum and the dose causing 50% decrease in time (ED50) was calculated.; format: functional
Procedure, shortened: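 Male CD-1 mice, groups of 10, were placed on a rotating drum (3 cm diameter, 16 rev/min) 1 h after dosing and their time on the drum was recorded. The group mean was expressed as a percentage of the control group mean. The dose giving a 50% decrease came from best-fit lines through at least three dose-effect points, with 95% confidence limits by Litchfield and Wilcoxon.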

Rattus norvegicus [11] = assay: Compound was tested for the minimum effective dose (MED) on oral administration; value ranges from 10-50 mg/Kg; format: functional; conditions: read-out: MED; procedure, shortened: as §1

| SMILES | IC50 [1] | minimal effective dose (Rattus norvegicus [2]) | further results |
| --- | --- | --- | --- |
| CCc1c(OC)nc2nc(-c3noc(C)n3)c(Cl)n2c1C | 10 µM | 10 mg/kg |  |
| CCc1c(OC)nc2nc(-c3n[nH]c(C)n3)cn2c1C | > 10 µM | > 50 mg/kg |  |
| CCc1csc(-c2cn3c(C)c(CC)c(OC)nc3n2)n1 | 0.22 µM | 50 mg/kg | minimal effective dose (Rattus norvegicus [3]): 50 mg/kg |
| CCc1c(OC)nc2nc(-c3cc(C)no3)cn2c1C | 4.5 µM | 50 mg/kg |  |
| CCOC(=O)c1csc(-c2cn3c(C)c(CC)c(OC)nc3n2)n1 | 2.8 µM | > 50 mg/kg |  |
| CCc1c(OC)nc2nc(-c3noc(C)n3)cn2c1C [FASIPLON] | 0.5 µM |  | ED50 (Mus musculus [4]): 7.4 mg/kg; ED50 (Mus musculus [5]): 17 mg/kg; minimal effective dose (Rattus norvegicus [6]): 2 mg/kg |
| CCCc1c(OC)nc2nc(-c3nnc(C)o3)cn2c1C | 7.9 µM | 10 mg/kg |  |
| CCc1c(OC)nc2nc(-c3noc(C(F)(F)F)n3)cn2c1C |  |  | ED50 (Mus musculus [7]): 70 mg/kg; ED50 (Mus musculus [5]): > 200 mg/kg; minimal effective dose (Rattus norvegicus [8]): 1 mg/kg |
| CCc1c(OC)nc2nc(-c3nc(C)no3)cn2c1C | 0.63 µM | 5 mg/kg | ED50 (Mus musculus [4]): 14 mg/kg; ED50 (Mus musculus [5]): > 100 mg/kg |
| CCc1c(OC)nc2nc(-c3nc(C(F)(F)F)cs3)cn2c1C | 2 µM | > 50 mg/kg | minimal effective dose (Rattus norvegicus [3]): > 50 mg/kg |
| CCc1c(OC)nc2nc(-c3nc(C)cs3)cn2c1C | 0.112 µM | > 50 mg/kg | ED50 (Mus musculus [9]): 1.7 mg/kg; minimal effective dose (Rattus norvegicus [3]): 10 mg/kg |
| CCc1nnc(-c2cn3c(C)c(CC)c(OC)nc3n2)o1 | > 10 µM | 50 mg/kg |  |
| COc1nc2nc(-c3nc(C)cs3)cn2c2c1CCCC2 | 0.022 µM | > 50 mg/kg | minimal effective dose (Rattus norvegicus [3]): > 50 mg/kg |
| CCc1c(OC)nc2nc(-c3cc(C)[nH]n3)cn2c1C | 5 µM | > 50 mg/kg |  |
| CNC1=Nc2ccc(Cl)cc2C(c2ccccc2)=[N+]([O-])C1 [CHLORDIAZEPOXIDE] |  | 2 mg/kg | ED50 (Mus musculus [7]): 1.9 mg/kg; ED50 (Mus musculus [10]): 6.8 mg/kg |
| CCCc1c(OC)nc2nc(-c3noc(C)n3)cn2c1C | 1.6 µM | 5 mg/kg | ED50 (Mus musculus [4]): 13 mg/kg; ED50 (Mus musculus [5]): 16.5 mg/kg |
| CCc1c(OC)nc2nc(-c3nccs3)cn2c1C | 0.2 µM |  | minimal effective dose (Rattus norvegicus [3]): 10 mg/kg |
| CCc1c(OC)nc2nc(-c3nnc(C(F)(F)F)o3)cn2c1C | > 10 µM |  | minimal effective dose (Rattus norvegicus [11]): 10 mg/kg |

| SMILES | IC50 [1] | minimal effective dose (Rattus norvegicus [2]) | further results |
| --- | --- | --- | --- |
| COc1nc2nc(-c3noc(C)n3)cn2c2c1CCCC2 [TANIPLON] | 0.56 µM | 5 mg/kg | ED50 (Mus musculus [4]): 55 mg/kg; ED50 (Mus musculus [5]): > 100 mg/kg |
| C/C=C/c1c(OC)nc2nc(-c3nnc(C)o3)cn2c1C | > 10 µM | > 50 mg/kg |  |
| CCc1c(OC)nc2nc(-c3nc(C)c(C)s3)cn2c1C | 2.5 µM | > 50 mg/kg | minimal effective dose (Rattus norvegicus [3]): > 50 mg/kg |
| C=CCc1c(OC)nc2nc(-c3noc(C)n3)cn2c1C | 0.56 µM | 10 mg/kg |  |
| CCc1c(SC)nc2nc(-c3nc(C)cs3)cn2c1C | 0.08 µM | > 50 mg/kg | minimal effective dose (Rattus norvegicus [3]): 50 mg/kg |
| CCc1c(SC)nc2nc(-c3noc(C)n3)cn2c1C | 0.16 µM | 2 mg/kg |  |
| CCc1c(OC)nc2nc(-c3nnc(C)o3)cn2c1C |  | 2 mg/kg | ED50 (Mus musculus [4]): 20 mg/kg; ED50 (Mus musculus [5]): > 200 mg/kg |
| C=CCc1c(OC)nc2nc(-c3nc(C)cs3)cn2c1C | 0.1 µM | > 50 mg/kg | minimal effective dose (Rattus norvegicus [3]): > 50 mg/kg |
| CCc1c(SC)nc2nc(-c3nnc(C)o3)cn2c1C | 0.32 µM | 5 mg/kg |  |
| CCc1c(OC)nc2nc(-c3nnco3)cn2c1C | 10 µM | > 50 mg/kg |  |
| CCc1c(OC)nc2nc(-c3nnc(C)s3)cn2c1C | > 10 µM |  | minimal effective dose (Rattus norvegicus [6]): 2 mg/kg |
| CCc1c(OC)nc2nc(-c3noc(C)n3)c(Br)n2c1C | 10 µM | 10 mg/kg |  |
| CCc1c(OC)nc2nc(-c3nnc(-c4ccccc4)o3)cn2c1C | > 10 µM | > 50 mg/kg |  |
| CCCc1nnc(-c2cn3c(C)c(CC)c(OC)nc3n2)o1 | > 10 µM | 50 mg/kg |  |
| CCc1c(OC)nc2nc(-c3cnco3)cn2c1C | 2.5 µM | > 50 mg/kg |  |
| COc1nc2nc(-c3nnc(C)o3)cn2c2c1CCCC2 | 3.2 µM | > 50 mg/kg |  |
| C=CCc1c(OC)nc2nc(-c3nnc(C)o3)cn2c1C | 2.5 µM | 10 mg/kg |  |
| CCCc1c(OC)nc2nc(-c3nc(C)cs3)cn2c1C | 0.1 µM | > 50 mg/kg | minimal effective dose (Rattus norvegicus [3]): 50 mg/kg |
